Data set [1] in a line: Solubility of compound in FaSSIF at pH 6.5 by HPLC-UV analysis. In kind it is physicochemical. The method, boiled down: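 A 4-mM or 1-mM DMSO stock was freeze-dried and the residue taken up in FaSSIF (pH 6.5: sodium taurocholate, lecithin, KH2PO4, KCl, NaOH). Sonicated 10 min, shaken 2 h, centrifuged 10 min at 3000 rpm and filtered. Filtrate measured by HPLC-UV against each compound's calibration curve.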

Data set [2] addresses PI3-kinase p110-alpha/p85-alpha (Homo sapiens, UniProt P42336). Briefly: Inhibition of human PI3K p110alpha/p85alpha expressed in baculovirus preincubated for 20 mins followed by addition of phosphorylate phosphatidylinositol-4,5-bisphosphate as substrate and ATP measured after 15 mins by AlphaScreen competition assay. In a few lines:
(§1)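 Purified baculovirus-expressed human p110/p85α preincubated with compound 20 min at room temperature. Then 4 µM PI(4,5)P2 and 10 µM ATP (5 mM Hepes pH 7.5, 2.5 mM MgCl2) added for 15 min at 37 °C. PIP3 product detected by AlphaScreen competition using GST-GRP1, biotin-PIP3 and anti-GST acceptor/streptavidin donor beads, 1 h at room temperature.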

The nature of data set [3]: Cmax in Balb/c nude mouse at 50 mg/kg, po measured after 24 hrs by LC-MS/MS analysis. Details: dose 50 mg/kg, route oral. The following applies: in vivo. In kind it is ADME, organism-based. The method, boiled down: (§2)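 Female BALB/c-nu mice, n=2 per group, single oral dose of 50 mg/kg given as a solution in 10% DMSO, 10% Cremophor EL, 15% PEG400, 15% HPCD. Heparinized blood drawn at 0.25, 2, 4, 7 and 24 h; plasma stored at –80 °C. Plasma levels by LC–MS/MS; parameters by non-compartmental analysis.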

A short description of data set [4]: AUC in Balb/c nude mouse at 50 mg/kg, po measured after 24 hrs by LC-MS/MS analysis. The note with it: in vivo. Details: dose 50 mg/kg, time < 24 hr, route oral. In kind it is ADME, organism-based. The method, boiled down: as §2
A further data set deals with PI3K p110 beta/p85 alpha (Homo sapiens, UniProt P42338). Nature of the data set: Inhibition of human PI3K p110beta/p85alpha expressed in baculovirus preincubated for 20 mins followed by addition of phosphorylate phosphatidylinositol-4,5-bisphosphate as substrate and ATP measured after 15 mins by AlphaScreen competition assay. In a few lines:
as §1

Data set [5] can be described thus: Antiproliferative activity against PTEN negative human PC3 cells measured after 96 hrs by CCK-8 assay. In kind it is functional, cell-based. The following applies: PC-3, 96 h. In a few lines: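 PC-3 prostate cells (ATCC) exposed to a range of compound concentrations for 96 hours; growth inhibition read with Cell Counting Kit-8.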
A short description of data set [6]: Antitumor activity PTEN negative human PC3 cells xenografted into nude mouse assessed as tumor growth inhibition at 6.25 mg/kg, qd administered orally for 11 days. The format is functional. The following applies: PC-3, po, 264 h, read-out: TGI. The method, boiled down:
(§3)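 PC-3 grown as subcutaneous tumors in nude mice; dosing began (day 0) at about 130 mm3. Four mice per group, randomized to vehicle or drug by oral sonde once daily on days 0–10; vehicle 10% DMSO, 10% Cremophor EL, 15% PEG400, 15% HPCD. TV = (L W²)/2; TGI = [1 − (T − T0)/(C − C0)] × 100; body weight as W/W0 × 100.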

Data set [7] is described as follows: Permeability of compound by PAMPA method. The format is ADME. The note with it: read-out: permeability.
The test system of a further data set is Mus musculus. Briefly: Toxicity in nude mouse xenografted with PTEN negative human PC3 cells assessed as body weight loss. In kind it is organism-based, PC-3. The following applies: in vivo. In a few lines:
as §3

Data set [8] in a line: Metabolic stability in mouse liver microsomes assessed as clearance. In kind it is ADME. The following applies: read-out: CLH.
The nature of data set [9]: Metabolic stability in human liver microsomes assessed as clearance. The format is ADME. The note with it: read-out: CLH.

Converted amounts (≈) assume the structure as drawn. Where only a bound is given, the exact number is not on record here.

Chain of PI3-kinase p110-alpha/p85-alpha (P27986 whole entry): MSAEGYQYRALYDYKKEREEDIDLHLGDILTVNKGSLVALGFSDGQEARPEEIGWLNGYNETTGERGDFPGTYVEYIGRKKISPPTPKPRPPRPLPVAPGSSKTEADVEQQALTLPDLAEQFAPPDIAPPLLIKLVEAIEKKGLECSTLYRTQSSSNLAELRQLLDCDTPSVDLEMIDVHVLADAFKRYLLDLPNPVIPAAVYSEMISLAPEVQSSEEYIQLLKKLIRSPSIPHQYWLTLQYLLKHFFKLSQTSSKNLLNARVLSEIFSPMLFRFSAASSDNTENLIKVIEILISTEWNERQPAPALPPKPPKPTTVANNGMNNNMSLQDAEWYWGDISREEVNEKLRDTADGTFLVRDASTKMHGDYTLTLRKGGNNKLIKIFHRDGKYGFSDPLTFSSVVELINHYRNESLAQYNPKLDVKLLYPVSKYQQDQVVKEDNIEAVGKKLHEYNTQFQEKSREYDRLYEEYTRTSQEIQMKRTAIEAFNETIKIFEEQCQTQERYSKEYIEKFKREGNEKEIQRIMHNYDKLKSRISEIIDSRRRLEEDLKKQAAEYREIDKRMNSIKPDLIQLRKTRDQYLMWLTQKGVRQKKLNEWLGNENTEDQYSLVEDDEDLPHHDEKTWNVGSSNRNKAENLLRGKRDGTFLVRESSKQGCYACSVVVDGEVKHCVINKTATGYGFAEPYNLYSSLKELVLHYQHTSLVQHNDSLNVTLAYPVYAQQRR
Chain of PI3-kinase p110-alpha/p85-alpha (P42336 whole entry): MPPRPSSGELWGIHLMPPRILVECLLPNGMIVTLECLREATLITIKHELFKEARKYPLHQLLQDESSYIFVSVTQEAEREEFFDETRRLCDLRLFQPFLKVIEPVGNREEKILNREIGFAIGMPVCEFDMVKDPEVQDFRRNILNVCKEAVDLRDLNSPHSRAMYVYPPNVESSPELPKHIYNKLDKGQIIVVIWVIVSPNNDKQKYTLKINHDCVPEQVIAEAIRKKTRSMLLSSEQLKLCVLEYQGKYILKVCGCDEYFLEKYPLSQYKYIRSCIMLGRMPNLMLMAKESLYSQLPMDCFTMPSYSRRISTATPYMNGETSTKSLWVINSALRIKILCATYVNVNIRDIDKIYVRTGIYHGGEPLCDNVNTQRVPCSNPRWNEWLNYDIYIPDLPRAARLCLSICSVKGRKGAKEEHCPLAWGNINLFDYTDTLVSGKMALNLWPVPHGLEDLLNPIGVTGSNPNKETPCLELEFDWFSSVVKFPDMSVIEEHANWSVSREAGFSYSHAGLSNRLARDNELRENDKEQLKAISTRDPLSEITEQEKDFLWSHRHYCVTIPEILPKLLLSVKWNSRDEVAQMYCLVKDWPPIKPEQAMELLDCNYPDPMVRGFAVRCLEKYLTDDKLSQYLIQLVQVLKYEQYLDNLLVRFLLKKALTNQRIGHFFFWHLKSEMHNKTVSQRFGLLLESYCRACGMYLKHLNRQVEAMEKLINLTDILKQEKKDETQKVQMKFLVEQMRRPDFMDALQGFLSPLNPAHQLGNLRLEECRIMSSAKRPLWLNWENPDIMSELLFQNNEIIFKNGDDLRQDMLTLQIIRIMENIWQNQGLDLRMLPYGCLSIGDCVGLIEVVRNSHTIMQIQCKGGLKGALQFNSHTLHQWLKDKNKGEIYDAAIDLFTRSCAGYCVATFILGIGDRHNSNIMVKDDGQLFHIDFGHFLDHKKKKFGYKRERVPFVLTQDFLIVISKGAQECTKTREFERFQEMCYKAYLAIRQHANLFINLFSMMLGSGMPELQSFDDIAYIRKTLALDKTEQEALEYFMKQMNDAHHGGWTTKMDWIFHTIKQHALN
Chain of PI3K p110 beta/p85 alpha (P27986 whole entry): as the sequence (P27986 whole entry) above
Chain of PI3K p110 beta/p85 alpha (P42338 whole entry): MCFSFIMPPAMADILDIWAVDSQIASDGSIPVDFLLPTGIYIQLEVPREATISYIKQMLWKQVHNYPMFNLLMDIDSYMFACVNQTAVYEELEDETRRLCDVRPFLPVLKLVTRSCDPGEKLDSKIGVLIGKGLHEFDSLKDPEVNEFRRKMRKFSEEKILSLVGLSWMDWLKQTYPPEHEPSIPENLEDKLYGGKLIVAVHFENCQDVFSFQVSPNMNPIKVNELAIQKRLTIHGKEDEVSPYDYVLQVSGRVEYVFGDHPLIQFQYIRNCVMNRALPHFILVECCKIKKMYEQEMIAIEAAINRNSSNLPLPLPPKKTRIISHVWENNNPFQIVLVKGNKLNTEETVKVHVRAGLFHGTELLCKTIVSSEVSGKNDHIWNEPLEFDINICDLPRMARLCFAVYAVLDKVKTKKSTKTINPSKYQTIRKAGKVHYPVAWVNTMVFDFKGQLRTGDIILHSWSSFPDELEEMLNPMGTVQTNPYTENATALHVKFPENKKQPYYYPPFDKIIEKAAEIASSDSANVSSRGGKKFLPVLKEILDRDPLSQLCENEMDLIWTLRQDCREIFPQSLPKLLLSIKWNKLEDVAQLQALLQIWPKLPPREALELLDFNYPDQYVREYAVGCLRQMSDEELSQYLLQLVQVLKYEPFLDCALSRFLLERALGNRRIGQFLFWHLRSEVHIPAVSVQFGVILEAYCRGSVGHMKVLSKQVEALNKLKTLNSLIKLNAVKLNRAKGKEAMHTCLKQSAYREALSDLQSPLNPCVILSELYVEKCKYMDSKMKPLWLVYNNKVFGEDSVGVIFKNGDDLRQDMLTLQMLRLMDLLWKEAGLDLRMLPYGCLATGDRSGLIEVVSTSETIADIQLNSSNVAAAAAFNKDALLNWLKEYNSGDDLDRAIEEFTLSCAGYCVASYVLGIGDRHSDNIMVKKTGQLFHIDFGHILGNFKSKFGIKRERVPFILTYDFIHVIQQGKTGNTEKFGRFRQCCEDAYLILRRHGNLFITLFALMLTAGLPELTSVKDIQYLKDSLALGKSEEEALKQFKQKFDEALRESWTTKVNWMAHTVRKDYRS

With `Nc1ncc(-c2nc(N3CCOCC3)nc3c2CCN3c2cccnc2)cn1`, the solubility in data set [1] is less than 12 µg/mL.

The compound `Cc1ccccc1NC(=O)N1CCc2c(-c3cnc(N)nc3)nc(N3CCOCC3)nc21` registered a 50% inhibitory concentration (IC50) in data set [2] of 52 nM. Further, the solubility in [1] is less than 14 µg/mL.

In data set [1], `Nc1ncc(-c2nc(N3CCOCC3)nc3c2CCN3C(=O)Nc2ccccc2)cn1` showed a solubility of less than 3 µg/mL. For the same compound, the Cmax in [3] was found to be 104 ng/mL. In data set [4], this compound displayed an AUC at 24 h of 437 ng·h/mL.

In turn, `CCN1CCN(c2cc(F)c(NC(=O)N3CCc4c(-c5cnc(N)nc5)nc(N5CCOCC5)nc43)c(F)c2)CC1` displayed a solubility in data set [1] of 20 µg/mL (≈ 35.3 µM). In data set [3], this compound came in with a Cmax of 460 ng/mL. In data set [4], the AUC at 24 h came out at 5680 ng·h/mL. The values for the 50% inhibitory concentration (IC50) (on PI3K p110 beta/p85 alpha; in data set [5]) were 7 nM and 58 nM, respectively. For the same compound, the inhibition in vivo at 6.25 mg/kg in data set [6] was determined as 82%. In addition, the Papp in [7] was 1.1 ×10⁻⁶ cm/s. In addition, the Activity entry with Mus musculus is listed as “Non-toxic”. The microsomal CLint is 7.6 µL/min/mg in data set [8] and 2.2 µL/min/mg in data set [9].

Compound `CN(C(=O)N1CCc2c(-c3cnc(N)nc3)nc(N3CCOCC3)nc21)c1ccccc1` registered an IC50 in data set [2] of 130 nM. For the same compound, the solubility in data set [1] is less than 3 µg/mL.

Regarding `CC(C)c1ccccc1NC(=O)N1CCc2c(-c3cnc(N)nc3)nc(N3CCOCC3)nc21`, in [2], the IC50 came to 81 nM. In [1], this compound displayed a solubility of 13 µg/mL (≈ 28.2 µM).

As to `Cc1nc(N)ncc1-c1nc(N2CCOCC2)nc2c1CCN2c1cccnc1`, the IC50 in [2] is 260 nM. In data set [1], this compound had a solubility of 56 µg/mL (≈ 143 µM).

Compound `CCc1ccccc1NC(=O)N1CCc2c(-c3cnc(N)nc3)nc(N3CCOCC3)nc21` displayed an IC50 in data set [2] of 64 nM.

As for `CCN1CCN(c2ccc(NC(=O)N3CCc4c(-c5cnc(N)nc5)nc(N5CCOCC5)nc43)c(C)c2)CC1`, in data set [1], the concentration in solution (solubility) came to 11 µg/mL (≈ 20.2 µM). For the same compound, in data set [5], the midpoint of inhibition, the IC50, lay at 210 nM.

Consider `CCN1CCN(C(=O)c2ccc(NC(=O)N3CCc4c(-c5cnc(N)nc5)nc(N5CCOCC5)nc43)c(C)c2)CC1`, for which the IC50 was determined as 26 nM in data set [2] and 250 nM in data set [5]. In data set [1], the solubility is less than 18 µg/mL.
